Eleven compounds from PubChem BioAssay AID624074 (Broad Institute, 2012) can be followed below.

The source made the active and inactive calls.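 The calls were made as follows: active = fitted curve reaches a 35% growth drop -35 below twice the top tested dose; inactive = activity in the wrong direction, or the rest.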

Tested on in one test: not listed separately
As to the kind of experiment: iron-limited growth inhibition, mexAB-oprM mutant – whole organism, PAK mexAB-OprM mutant, OD600, EDDHA, dry powder, set 4, dose response (AID 624074). The following applies: P. aeruginosa PAK ΔmexAB-oprM growth with EDDHA, OD600, 28 h; at 100 µM (top of the series). The essentials: (§1)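 System: P. aeruginosa PAK ΔmexAB-oprM bacteria / Medium: succinate M9 medium at pH 7.0 / Reagent: 2 µM EDDHA chelator / Dosing: 15 nM–100 µM final compound / Timing: compound exposure of 28 h at 30 °C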
In the case of `COCCC(C#N)c1ccc(F)cc1` (stereo unspecified), the activity change, negative = growth inhibition was -11.9% (inactive).
Regarding `COCCNC(C#N)c1ccc(Cl)cc1` (stereo unspecified), the activity change, negative = growth inhibition is -1.19% (inactive).
Turning to `CCCCC(C#N)c1ccc(F)cn1` (stereo unspecified), the activity change, negative = growth inhibition was -15.7% (inactive).
As for `CCCCC(c1ccc(Cl)cc1)c1nn[nH]n1` (stereo unspecified), the activity change, negative = growth inhibition was -10.1% (inactive).

The test system of a further test is P. aeruginosa PAK ΔmexAB-oprM growth with EDDHA, OD600, 28 h. The description is as above.
Conditions: not given
A digest of the protocol: as §1
Consider `N#CC(c1ccc(F)cc1)c1cccc(C(F)(F)F)n1` (stereo unspecified), for which the AC35 is 25.6 µM.
With `N#CC(c1ccc(Cl)cc1)c1cccc(C(F)(F)F)n1` (stereo unspecified), the AC35 was 29 µM.
For `N#CC(c1ccc(Cl)cc1)c1ccc(Cl)cn1` (stereo unspecified), the AC35 was 72 µM.
Turning to `N#CC(c1ccc(Cl)cc1)c1ncccc1Cl` (stereo unspecified), the AC35 was 56.2 µM.
Still for that read-out and setting: the value for `N#CC(c1cccc(Cl)n1)c1ccc(Cl)cc1F` (stereo unspecified) was 47.5 µM; that for `N#CC(c1ccc(Cl)cc1)c1cccc(Cl)n1` (stereo unspecified) was 60.3 µM.
For the compound `N#CC(c1cccc(C(F)(F)F)n1)c1ccc(Cl)cc1F` (stereo unspecified), the AC35 was 37.8 µM.
